# Screening results: PubChem, Broad Institute
# ERp5 inh = ERp5 (human) disulfide isomerase inhibition | Q15084 | ERp5 insulin aggregation, absorbance 650 nm, 90 min | inhibition, % at 9.99 µM | hit rate 0.05% among 350,000 | AID 651711;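 active = mean replicate inhibition above about 25%, with every replicate also reaching it, limit read from the data, passing the limit was not always enough; inconclusive = only one of those two criteria met; inactive = neither criterion met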
# Target sequence (Q15084 whole entry, looked up): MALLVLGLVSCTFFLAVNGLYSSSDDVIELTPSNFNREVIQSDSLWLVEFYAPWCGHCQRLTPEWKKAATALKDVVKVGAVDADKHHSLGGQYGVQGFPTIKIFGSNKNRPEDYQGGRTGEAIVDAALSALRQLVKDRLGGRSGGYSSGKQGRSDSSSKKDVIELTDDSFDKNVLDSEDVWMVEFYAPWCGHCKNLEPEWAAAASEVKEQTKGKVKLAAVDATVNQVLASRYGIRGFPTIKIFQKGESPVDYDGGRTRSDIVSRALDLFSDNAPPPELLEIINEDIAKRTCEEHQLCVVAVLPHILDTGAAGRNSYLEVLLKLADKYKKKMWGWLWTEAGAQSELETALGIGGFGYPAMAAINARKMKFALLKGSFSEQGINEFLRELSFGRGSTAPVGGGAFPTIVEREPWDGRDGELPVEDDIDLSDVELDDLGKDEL
# PvdQ acylase = P. aeruginosa PvdQ acylase inhibition; purified PvdQ acylase, fluorescence plate reader; AID 488965; hit rate 0.063% among 340,000; inhibition, % at 10 µM; in the data active = inhibition above about 30%, passing the limit was not always enough; inconclusive = no clear call, values can overlap the other calls;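 note: 0% = vehicle neutral wells and 100% = reference inhibitor wells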
# Env fusion inh = blocks HIV Env-driven cell-cell fusion | HeLa-JRFL Env/CEM21 cell fusion, luciferase | hit rate 1.1% among 360,000 | inhibition, % at 12.3 µM;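 active = mean replicate inhibition score of at least 50 and every replicate individually at or above 50; inconclusive = only one of the two criteria met; inactive = mean below 50 and not all replicates reaching 50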;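 note: 0% = plate neutral controls and 100% = maraviroc near 300 nM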
# PDI inh = inhibitors of human protein disulfide isomerase | P07237 | PDI insulin aggregation turbidity, A650, 90 min | inhibition, % at 10 µM | hit rate 0.052% among 350,000 | AID 588391;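 active = mean inhibition across replicates of 30% or more, whatever share of single replicates reach that level; inconclusive = mean inhibition below 30% while every single replicate reaches 30%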
# rRNA inh HTS = inhibitors of bacterial rRNA selective over humanized ribosomes. GFP signal change (wild-type ribosome), % (test concentration not listed). hit rate 1.6% among 350,000. E. coli WT GFP vs humanized-ribosome RFP mutants, fluorescence, 24 h; active compounds read low; DMSO median 0, no signal -100;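 active = significant combined selectivity score with lowered wild-type GFP, culture density cut under 30%, mutant RFP and density less affected; inactive = any of these conditions unmet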
# FN deposit inh = fibronectin deposition inhibition | inhibition, % at 12.6 µM | hit rate 0.086% among 350,000 | AH1F fibroblasts, Alexa488-fibronectin deposition fluorescence, overnight;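 active = mean inhibition across replicates of 30% or more, regardless of how many single replicates reach that level; inconclusive = mean under 30% yet at least half of replicates reach 30%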;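 note: positive control wells lacked labelled fibronectin entirely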
#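 test system = AH1F fibroblasts assembling fluorescent fibronectin matrix | quantity = 10000 AH1F cells per well | buffer or medium = DMEM plus 2% serum, read in PBS | doses = single dose, pinned | incubation = 1 h cell attachment, overnight exposure to compound and label | detection = fluorescence at 485 nm excitation, 525 nm emission | read-out basis = inhibition from reduced deposited-fibronectin fluorescence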
# An asterisk follows results filed as active; ? = inconclusive; nt = no result shown; [ ] = dose if it differs, or a comment. In the library only some 2.2% were active in any assay of this set; here they are far more common.
SMILES,ERp5 inh,PvdQ acylase,Env fusion inh,PDI inh,rRNA inh HTS,FN deposit inh
N=C1/C(=C/c2cccn2Cc2ccc(Cl)cc2)C(=O)N=C2SC=CN12,nt,0,63*,-8,nt,-7
O=C(Nc1ccc(-n2ccc(C(F)(F)F)n2)cc1)Nc1cccc(Cl)c1,-5,2,-29,-2,-51*,7
O=C(Nc1nc2ccccc2[nH]1)c1ccc(OC(F)F)cc1,0,-2,-139,-14,0,3
Clc1ccc(-c2cn(-c3ccc(Cl)cc3)c3[n+]2CCCCC3)cc1,4,-8,3,7,-46*,-12
C[C@@H]1CN([C@@H](C)CO)C(=O)c2cc(NS(=O)(=O)c3ccc(F)cc3)ccc2O[C@@H](C)CCCCO[C@H]1CN(C)CC1CC1,-11,nt,-37[16.7 µM],nt,-4,nt
COc1ccc(CCNC(=O)c2nc(-c3cccs3)no2)cc1OC,3,-16,18,23,-22*,-2
CCn1c(/C=C/Nc2ccccc2)[n+](CC)c2ccc(Cl)cc21,nt,-3,-4,-1,nt,11
COC(=O)c1nn(-c2ccccc2)c(Sc2ccc(Br)cc2)c1/C=N/O,4,-8,nt,10,-20*,nt
Cc1c(CC(=O)O)c(=O)oc2cc3occ(-c4ccccc4)c3cc12,0,-5,11,7,-19*,0
CCN(CC)S(=O)(=O)c1ccc2c(c1)N(CC(=O)NCCN1CCOCC1)C(=O)CO2,28*,-11,-16,-3,5,3
C[C@H]1CC=CC[C@H](c2ccccc2)NC(=O)[C@@H](Cc2ccccc2)N(C)C(=O)c2ccccc2O1 (mixture of isomers),nt,nt,nt,nt,-4,1
CCCCN(CCCC)C(=O)C1(P(=O)(c2ccccc2)c2ccccc2)CCC1,4,1,60*,7,-32,-8
C[C@@H]1CN([C@H](C)CO)C(=O)c2cc(-c3cccnc3)cnc2O[C@@H]1CN(C)C(=O)c1cccc(F)c1,-5,nt,-45[16.7 µM],nt,2,0
CCOC(=O)C1CCN(c2ccc([N+](=O)[O-])cc2)CC1,3,37*,0,12,-14,1
CC1CCC(C(C)C)C(OC(=O)COC(=O)c2cccn2C)C1 (configuration not stated),nt,-17,nt,-1,nt,nt
O=[N+]([O-])c1cccnc1Sc1ccc(Cl)cc1,-1,47*,-4,-4,4,-6
COC(=O)[C@]12C[C@H](CC(=O)NCCC(C)C)C(=O)N(CCC3=CCCCC3)C1=C[C@H](C(C)(C)C)O[C@@H]2C,2,nt,59*,nt,2,1
O=C(Cc1csc(NC(=O)Nc2cccc(Cl)c2)n1)NCc1cccnc1,-1,-13,-8,6,-2,3
O=C(Nc1ccc(Cl)cc1)Nc1nnc(CSCc2ccc(Cl)cc2)s1,2,7,71*,14,nt,0
C=CCn1c(SCC(=O)Nc2nc(C)cs2)nnc1C(NC(=O)c1ccccc1)C(C)C (configuration not stated),nt,-10,112*,6,nt,-6
CC(C)NC(=O)Nc1ccc2c(c1)C(=O)N([C@@H](C)CO)C[C@@H](C)[C@H](CN(C)C(=O)CCCN(C)C)OCCCC[C@H](C)O2,nt,nt,12[16.7 µM],nt,2,0
O=Cc1s/c(=N\S(=O)(=O)c2ccccc2)n(CCCCl)c1Cl,-1,-10,-103,9,4,52*
O=C(O)Cn1c(SC2CCCCC2)nc2ccccc21,nt,-11,nt,-2,nt,nt
Nc1ccc(N=Nc2ccccc2)c2ccccc12,2,3,-35,7,4,9
COCCNC(=O)C[C@H]1C=C[C@@H](NS(=O)(=O)c2ccc(C)cc2)[C@H](CO)O1,-4,nt,-7[16.7 µM],nt,1,-12
SMILES,ERp5 inh,PvdQ acylase,Env fusion inh,PDI inh,rRNA inh HTS,FN deposit inh
CCC1CCCCN1C(=O)c1cc(COc2ccc3ncccc3c2)on1 (configuration not stated),1,-7,7,4,-30*,2
CCN(C[C@H]1N[C@@](C)(C(=O)OC)[C@H]2C(=O)N(Cc3ccccc3)C(=O)[C@@H]12)C(=O)Nc1ccc(C)cc1,-4,-1,79*,2,22,0
COc1ccc(S(=O)(=O)Nc2ccc3c(c2)CC(=O)N([C@H](C)CO)C[C@H](C)[C@H](CN(C)C(=O)Nc2cccc4ccccc24)O3)cc1,-7,nt,5[16.7 µM],nt,-1,1
CC=Cc1ccc2n(c1=O)C[C@H]1[C@H](CO)[C@@H](C(=O)NCCOC)[C@@H]2N1Cc1ccccc1OC (mixture of isomers),-2,nt,nt,nt,2,nt
CCOc1ccc(CC(=O)Nc2cccc(-c3ccc4nnc(C)n4n3)c2)cc1,5,-14,-1,-1,-34*,8
CC1CCCN(S(=O)(=O)c2ccc(NC(=O)Cc3ccc(S(=O)(=O)N4CCOCC4)s3)cc2)C1 (configuration not stated),3,8,nt,-10,-4,-8
C[C@@H]1CN([C@@H](C)CO)C(=O)Cc2cc(NS(C)(=O)=O)ccc2O[C@H]1CN(C)S(C)(=O)=O,3,nt,0[16.7 µM],nt,3,nt
CCC/C=C/c1ccc(CN2C(C)C(=O)N(Cc3cn(CC4CCCCC4)nn3)CCS2(=O)=O)cc1 (configuration not stated),1,nt,2,3,8,-2
COc1ccc(S(=O)(=O)N(C)C[C@@H]2Oc3ccc(N(C)C)cc3C(=O)N([C@H](C)CO)C[C@@H]2C)cc1,10,nt,59*[16.7 µM],nt,-4,nt
COc1ccc(NC(=O)Nc2cccc3c2O[C@H](CN(C)C(=O)NC(C)C)[C@H](C)CN([C@@H](C)CO)C3=O)cc1,2,nt,-5[16.7 µM],nt,0,-23
C[C@@H]1CN([C@@H](C)CO)C(=O)c2cc(NC(=O)Nc3ccc4c(c3)OCO4)ccc2O[C@H]1CN(C)Cc1ccncc1,0,nt,8[16.7 µM],nt,5,-10
COc1cccc(/C=C2\SC(=S)N(C(C(=O)O)c3ccccc3)C2=O)c1OC (configuration not stated),-2,-2,11,-2,-34*,-3
CCCCNC(=S)N1CCn2cccc2C1c1ccc(F)cc1 (configuration not stated),2,-6,58*,9,-40,nt
COc1ccccc1-n1cnc2cc(NCc3ccccc3O)ccc21,4,5,0,-5,-18*,4
COc1ccc(NC(=O)Nc2cccc([N+](=O)[O-])c2)cc1Cl,-3,-7,-2,1,-43,6
COC(=O)c1sc(NC(=O)c2cc(-c3ccccc3)nc3ccccc23)c(C#N)c1C,nt,11,nt,15,nt,nt
CN(CCOc1ccc(-c2ccn(S(=O)(=O)c3c(Cl)cccc3Cl)n2)cc1)c1ccccn1,nt,-7,-66,9,nt,1
O=C(Nc1cccc2ccccc12)OCc1ccccc1,5,-14,-78,-8,9,9
COC(=O)Nc1ccc(=O)n(Cc2c(Cl)cccc2Cl)c1,nt,-7,50*,-6,nt,-2
COc1ccc(N2C(=O)C3C4C=CC(c5ccccc5)(C3C2=O)C2C(=O)N(c3ccc(OC)cc3)C(=O)C42)cc1 (configuration not stated),1,1,7,1,14,-1
